Compound activity: PubChem BioAssay, several laboratories
In the library only some 6.4% were active in any assay of this set; here they are far more common.
tolC growth inh = blocks growth of E. coli BW25113 tolC mutant. OD615. growth inhibition, % at 10 µM (by protocol). actives 2.2% (n = 65,000);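 active = growth inhibition at or above a cutoff equal to the mean over every tested compound plus 3 SD, cut at about 60% in these data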;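 also: growth measured after 20 h incubation at 37 °C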
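Material: E. coli BW25113 ΔtolC::kan, tolC deletion mutant strain. Measure: percent growth inhibition. Schedule: 37 °C, 20 h exposure. Doses: single-point testing at 10 µM. Signal: A615 absorbance measurement. Buffer or medium: kanamycin-containing LB broth (50 µg/mL).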
HUVEC inhibit = inhibitors of human endothelial cell proliferation; actives 1.1% (n = 86,000); AID 648; viability, % at 10 µM (by protocol); HUVEC proliferation, CellTiter-Glo luminescence, 72 h; active compounds read low;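 active = viability at or below 30%; inactive = viability above 30%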;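 also: 100% = median luminescence of DMSO-only cell control wells on each plate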
Lung fibro prol = blocks proliferation of human lung fibroblasts | LL 47 human lung fibroblast viability, ATP luminescence; active compounds read low | viability, % at 10 µM | actives 1.1% (n = 85,000) | AID 719;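 active = viability at or below 50% in the single dose screen; inactive = viability above 50%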;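 also: compound exposure lasted 72 h before the ATP readout; 100% = median luminescence of untreated cell-only wells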
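Benchmarks: Cell-only wells, no compound | Test system: LL 47 human lung fibroblasts, passage 12 or lower | Input: 1,150 cells/well | Measured by: CellTiter-Glo luminescence measuring cellular ATP | Medium: IMEM, 15% FBS supplement | Schedule: Overnight attachment after seeding, then 72 h compound exposure at 37 °C | Doses: Compound addition at 0.1% DMSO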
H69AR growth 86K = growth inhibitors of human H69AR lung tumor cells; viability, % at 10 µM; AID 598; H69AR lung tumor viability, ATP luminescence, 72 h; active compounds read low; actives 6% (n = 85,000);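 active = viability at or below 40%; inactive = viability above 40%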;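 also: multidrug resistant small cell line overexpressing MRP-1 efflux transporter; 100% = mean luminescence of untreated control wells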
Jurkat viability = reduces viability or proliferation of Jurkat cells | actives 1.2% (n = 56,000) | Jurkat E6.1 viability, ATP luminescence, 48 h | AID 463 | inhibition, % at 4 µM;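 active = inhibition above the mean inhibition of all tested compounds plus 3 SD, cut at about 28% in these data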
Ecoli WT expand = E. coli BW25113 growth inhibition, expanded screen. OD600 absorbance. growth inhibition, % at 100 µM. actives 0.15% (n = 98,000);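 active = growth inhibition above about 50% at one test dose, limit read from the data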;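 also: growth measured after 20 h incubation at 37 °C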
Numbers without * were called inactive; x = no result given.

SMILES	tolC growth inh	HUVEC inhibit	Lung fibro prol	H69AR growth 86K	Jurkat viability	Ecoli WT expand
c1ccc2c(c1)nc(NCC1CCCO1)c1nnnn12 (stereo not drawn)	-4.3	86.5	91.2	90.9	-7.6	6.0
Cc1ccc2c(c1)cc(CN(Cc1ccc3c(c1)OCO3)S(=O)(=O)c1ccccc1)c1nnnn12	21.3	94.7	56.2	30.9*	-4.3	-17.0
CC(=O)c1cccc2c(O)c(C3=Nc4ccccc4C3=O)[nH]c12	x	36.0	61.2	1.5*	x	x
O=C(c1ccc2snnc2c1)N1CCSCC1	-26.9	91.7	x	35.3*	-2.7	-4.0
CCCCN(CC)S(=O)(=O)N1CCC(C(=O)NCc2ccc(F)cc2)CC1	9.1	93.4	105.9	86.1	3.3	11.0
COc1ccc(-c2nnc3n2N=C(C)CS3)cc1	x	79.7	97.4	84.1	x	-2.0
CCCOC(=O)c1ccc(NC(=O)c2cnccn2)cc1	-6.6	95.0	97.5	95.2	0.0	7.0
O=C(CSc1ncnc2c1cnn2Cc1ccccc1)Nc1ccc2c(c1)OCCO2	-11.9	94.6	94.4	33.5*	-8.6	-10.0
O=C(Nc1cccc(NC(=O)c2ccc(-c3ccc(Br)cc3)o2)c1)c1ccccc1	x	57.9	72.2	54.8	x	-4.0
CCOC(=O)c1[nH]c(C)c(C(=O)Nc2ccc(Cl)cc2)c1C	-4.0	100.9	102.5	91.2	3.8	-4.0
CCCc1ccc(Oc2cn[nH]c2-c2ccc(O)c(C)c2O)cc1	100.0*	56.2	95.9	81.7	7.3	12.0
O=C(Nc1nc(COc2ccccc2)cs1)C12CC3CC(CC(C3)C1)C2	x	55.5	87.1	39.2*	x	-8.0
c1ccc(-c2cn3nc(-c4ccccc4)sc3n2)cc1	-13.4	69.3	80.1	60.8	-2.1	x
CCCn1c(CN(Cc2ccccc2)Cc2ccccc2)nc2c1c(=O)n(C)c(=O)n2C	64.7*	77.3	93.1	74.2	-1.0	2.0
Cc1cccc(-c2cc3c(nn2)-c2ccccc2C3=O)c1	x	59.0	84.2	18.7*	x	-15.0
CCOC(=O)c1ccc(Nc2nnc(C(C)(C)C)c(=O)[nH]2)cc1	16.6	54.7	69.4	2.6*	x	-2.0
O=S(=O)(c1ccc(Cl)cc1)c1snnc1-c1ccccc1	x	7.5*	6.5*	1.9*	x	2.0
O=c1ccc2cc3c([nH]c4ccc(Br)cc43)oc-2c1O	-10.3	101.3	86.8	22.6*	-2.0	-4.0
CCCCOC(=O)n1c(SCC(=O)N(CC)CC)nc2ccccc21	41.2	102.2	104.8	86.4	-0.8	9.0
CN(C)CCCN1c2ccccc2Sc2ccc(C(F)(F)F)cc21	9.2	46.8	41.3*	1.5*	x	x
N#CC1=C(N)N(c2ccccc2)C(c2ccco2)C1(C#N)C#N (stereo not drawn)	-0.7	x	x	x	14.2	7.0
CCOc1cc(/C=N/NC(=O)Cn2nc([N+](=O)[O-])cc2C)cc(Br)c1OCc1ccccc1C	x	3.6*	5.9*	0.6*	x	-3.0
CCSc1nc2c(sc3ccccc32)c(=O)n1C(C)C	x	89.5	96.4	44.9	x	-5.0
Cc1nn(-c2ccccc2)c(OC(=O)c2cccs2)c1S(=O)(=O)c1ccccc1	-1.9	x	x	x	-3.4	-8.0
COc1ccccc1C(C)NC(=O)c1ccc(C)o1 (stereo not drawn)	x	90.6	95.5	26.0*	x	-3.0
SMILES	tolC growth inh	HUVEC inhibit	Lung fibro prol	H69AR growth 86K	Jurkat viability	Ecoli WT expand
Cc1ccc(C(C(=O)NC2CCCCC2)N(Cc2ccco2)C(=O)C2COc3ccccc3O2)o1 (stereo not drawn)	x	109.6	101.7	98.2	x	-4.0
Cc1cc2ccccc2n1CCNC(=O)C(C)Oc1ccccc1 (stereo not drawn)	x	102.5	102.5	94.5	x	2.0
O=C(N/N=C/C=C/c1ccccc1)C1CC1c1ccccc1 (stereo not drawn)	x	89.6	74.0	26.1*	x	x
COc1ccc(-c2cc(C(F)(F)F)n3ncc(C(=O)NCC4CCCO4)c3n2)cc1 (stereo not drawn)	8.8	99.0	97.5	20.4*	2.0	4.0
c1ccc(CN2CCN(C3=Nc4cccc5cccc3c45)CC2)cc1	x	37.0	89.2	35.1*	x	22.0
CCSc1ccccc1C(=O)N1CCN(c2ccccc2F)CC1	18.2	96.3	93.2	84.3	11.0	4.0
CCOC(=O)N1CCC(=NNS(=O)(=O)c2cccc([N+](=O)[O-])c2)CC1	x	x	x	x	x	0.0
CC(=O)Nc1ccc2nc(SCC(=O)Nc3ccc(N4CCOCC4)c(Cl)c3)sc2c1	x	x	x	x	x	-6.0
CCCCC(=O)NC(c1cccc([N+](=O)[O-])c1)c1c(OC(C)=O)ccc2ccccc12 (stereo not drawn)	x	79.6	89.0	4.6*	x	x
Cc1ccc(NC(=O)C2=C(O)c3ccccc3N(C)S2(=O)=O)cc1	x	x	x	x	x	-3.0
CCOC(=O)c1nnn(CC(=O)N2N=C(c3ccc(Cl)cc3)CC2c2ccc(OC)cc2)c1C(=O)OCC (stereo not drawn)	x	79.8	80.9	73.7	x	-11.0
Cc1ccc(-c2cc(-c3ccccc3[N+](=O)[O-])[nH]n2)c(O)c1	x	x	x	x	x	26.0
COC(=O)C1=C(C)N=c2s/c(=C/c3ccoc3)c(=O)n2C1c1ccccc1 (stereo not drawn)	11.0	93.6	99.0	92.4	x	-12.0
CCCc1nnc(N2C(=O)c3cccc4cccc(c34)C2=O)s1	x	103.5	104.7	70.9	x	-1.0
CCOc1ccc2nc(NC(=O)CSc3ccc(Cl)cc3)sc2c1	x	97.0	106.0	75.0	x	-6.0
COC(=O)c1ccc(C(=O)OC)c(NC(=O)CN2CCN(c3ccccc3)CC2)c1	5.0	58.7	55.5	15.7*	9.5	3.0
Cc1ccc(Cn2c(SCC(C)C)nc3c2c(=O)n(C)c(=O)n3C)cc1	92.4*	90.3	94.8	97.4	-2.6	-11.0
Cc1nn(Cc2ccc(Cl)cc2)c(C)c1NC(=O)c1cc(-c2ccc3c(c2)OCO3)on1	11.3	49.2	104.9	81.4	-5.0	-1.0
CCOC(=O)N1CCC2(CC1)C(C#N)=C(N)Oc1c2c(C)nn1-c1cccc(Cl)c1	-0.5	93.5	116.3	80.1	0.6	1.0
COc1cccc(C2=NOC(C(=O)Nc3cc(C)nn3-c3ccccc3)C2)c1OC (stereo not drawn)	9.2	75.5	90.3	32.4*	11.6	2.0
CCCSc1nnc(Sc2nnnn2-c2ccccc2)s1	26.0	7.6*	52.1	5.4*	98.5*	-11.0
Cc1cc(C)c(NC(=O)CSc2nc3ccc(NC(=O)CSc4nnnn4Cc4ccccc4)cc3s2)c(C)c1	x	84.0	83.0	14.1*	x	x
CCCCc1nc(S(=O)(=O)c2ccc(Cl)cc2)c(N2CCOCC2)o1	x	103.7	99.2	97.5	x	x
